Assay results as given in ChEMBL document CHEMBL4014347, “Targeting Mycolic Acid Transport by Indole-2-carboxamides for the Treatment of Mycobacterium abscessus Infections” (J Med Chem, 2017).
≈ marks a conversion by molar mass, not a printed value.

What was measured:
[1] = tested on: Mycobacteroides abscessus; assay: Antibacterial activity against Mycobacterium abscessus CIP104536 after 3 to 5 days by two fold serial dilution method; assay type: functional
In short: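 Broth microdilution per CLSI in cation-adjusted Mueller–Hinton broth; exponential-phase inoculum 5 × 10^6 CFU/mL; two-fold serial dilutions from highest concentration, solvent wells as control; 30 °C for 3−5 days; MIC read visually and confirmed by absorbance at 560 nm; triplicate on three independent occasions.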

[2] = tested on: Mycobacterium tuberculosis; assay: Antibacterial activity against Mycobacterium tuberculosis by AlamarBlue assay; assay type: functional
Vero = assay: Cytotoxicity against African green monkey Vero cells; assay type: cell-based; conditions: Chlorocebus sabaeus
[3] = Selectivity index, ratio of IC50 for African green monkey Vero cells to MIC for Mycobacterium abscessus CIP104536; assay type: toxicity; conditions: read-out: Selectivity Index
[4] = Selectivity index, ratio of IC50 for African green monkey Vero cells to MIC=<90 for Mycobacterium tuberculosis; assay type: toxicity; conditions: read-out: Selectivity Index
[5] = tested on: Mycobacterium tuberculosis; assay: Inhibition of C-terminal His-tagged Mycobacterium tuberculosis Ag85C expressed in Escherichia coli C41 (DE3) at 2.5 to 50 uM after 1 hr by resorufin butyrate-based fluorescence assay
In short: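 Purified Ag85C mycolyltransferase activity measured with the fluorescent probe resorufin butyrate; compounds tested at 2.5 to 50 μM.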

SMILES | MIC [1] [µg/mL] | MIC=<90 [2] [µg/mL] | IC50 (Vero) [µg/mL] | selectivity ratio [3] | selectivity ratio [4] | inhibition [5]
Cc1cc(C)c2cc(CNC3CCCCCCC3)[nH]c2c1 | 0.5 (≈ 1.76 µM) | 0.125 (≈ 0.439 µM) | – | – | – | –
C[C@@H]1[C@@H](NC(=O)c2cc3ccc(Br)cc3[nH]2)C[C@H]2C[C@@H]1C2(C)C | 0.125 (≈ 0.333 µM) | 0.0039 (≈ 0.0104 µM) | – | – | – | –
C[C@@H]1[C@@H](NC(=O)c2cc3c(Cl)cc(Cl)cc3[nH]2)C[C@H]2C[C@@H]1C2(C)C | 128 (≈ 350 µM) | 0.0078 (≈ 0.0214 µM) | 16 (≈ 43.8 µM) | 0.125 | 2050 | –
COc1cc(OC)c2cc(C(=O)NC3CCCCCC3)[nH]c2c1 | 1 (≈ 3.16 µM) | 0.0625 (≈ 0.198 µM) | – | – | – | –
Cc1cccc2[nH]c(C(=O)NC3CCCCCC3)cc12 | 0.25 (≈ 0.925 µM) | 0.0313 (≈ 0.116 µM) | – | – | – | –
Cc1cc(C)c2cc(C(=O)NC3CCCCCC3)[nH]c2c1 | 0.125 (≈ 0.44 µM) | 0.0039 (≈ 0.0137 µM) | 16 (≈ 56.3 µM) | 128 | 4100 | –
Cc1cccc2cc(C(=O)NC3CCCCCC3)[nH]c12 | 16 (≈ 59.2 µM) | 1 (≈ 3.7 µM) | – | – | – | –
O=C(NC12CC3CC(CC(C3)C1)C2)c1cc2c(Cl)cc(Cl)cc2[nH]1 | > 32 | 0.0039 (≈ 0.0107 µM) | ≥ 32 | ≥ 1 | ≥ 8210 | –
O=c1c2ccccc2[se]n1-c1ccccc1 | – | – | – | – | – | Dose-dependent effect
CC1(C)C2CC[C@@]1(C)C(NC(=O)c1cc3c(Cl)cc(Cl)cc3[nH]1)C2 (stereo partly drawn) | > 32 | 0.0156 (≈ 0.0427 µM) | 8 (≈ 21.9 µM) | 0.25 | 513 | –
Cc1cc(C)c2cc(CNC(=O)C3CCCCCC3)[nH]c2c1 | > 32 | 16 (≈ 53.6 µM) | – | – | – | –
CCCCCCCCNC(=O)c1cc2c(Cl)cc(Cl)cc2[nH]1 | > 32 | 128 (≈ 375 µM) | – | – | – | –
Cc1cc(C)c2cc(C(=O)NC3CCCCCCC3)oc2c1 | 0.5 (≈ 1.67 µM) | 8 (≈ 26.7 µM) | – | – | – | –
Cc1ccc2[nH]c(C(=O)NC3CCCCCC3)cc2c1 | 0.25 (≈ 0.925 µM) | 0.25 (≈ 0.925 µM) | – | – | – | –
NNC(=O)c1ccncc1 [ISONIAZID] | – | 0.04 (≈ 0.292 µM) | > 256 | – | > 6400 | –
C[C@@H]1[C@@H](NC(=O)c2cc3c(F)cc(F)cc3[nH]2)C[C@H]2C[C@@H]1C2(C)C | 32 (≈ 96.3 µM) | 0.0039 (≈ 0.0117 µM) | ≥ 64 | ≥ 2 | ≥ 16400 | –
C[C@@H](NC(=O)c1cc2c(Cl)cc(Cl)cc2[nH]1)C1CCCCC1 | 0.5 (≈ 1.47 µM) | 2 (≈ 5.9 µM) | – | – | – | –
O=C(NC1CCCCCCC1)c1cc2cc(Cl)ccc2o1 | 0.5 (≈ 1.64 µM) | 8 (≈ 26.2 µM) | – | – | – | –
O=C(Nc1nc2ccc(OC(F)(F)F)cc2s1)C1CCCCCC1 | > 32 | 128 (≈ 357 µM) | – | – | – | –
O=C(NC1Cc2ccccc2C1)c1cc2c(Cl)cc(Cl)cc2[nH]1 | > 32 | 0.25 (≈ 0.724 µM) | – | – | – | –
O=C(NC1CCC2(CCCCC2)CC1)c1cc2c(Cl)cc(Cl)cc2[nH]1 | > 32 | 0.001953 (≈ 0.00515 µM) | ≥ 64 | ≥ 2 | ≥ 32800 | –
O=C(NC1CCCCCCC1)c1cc2c(C(F)(F)F)cc(C(F)(F)F)cc2[nH]1 | 0.5 (≈ 1.23 µM) | 0.0156 (≈ 0.0384 µM) | – | – | – | –
Cc1cc(C)c2[nH]c(C(=O)NC3CCCCCC3)cc2c1 | 0.25 (≈ 0.879 µM) | 0.0625 (≈ 0.22 µM) | – | – | – | –
CO[C@H]1/C=C/O[C@@]2(C)Oc3c(C)c(O)c4c(O)c(c(/C=N/N5CCN(C)CC5)c(O)c4c3C2=O)NC(=O)/C(C)=C\C=C\[C@H](C)[C@H](O)[C@@H](C)[C@@H](O)[C@@H](C)[C@H](OC(C)=O)[C@@H]1C [RIFAMPIN] | – | – | > 256 | – | – | –
O=C(NC12CC3CC(CC(C3)C1)C2)c1cc2ccc(Br)cc2[nH]1 | 16 (≈ 42.9 µM) | 0.0156 (≈ 0.0418 µM) | ≥ 64 | ≥ 4 | ≥ 4100 | –
Cc1ccc2cc(C(=O)NC3CCCCCC3)[nH]c2c1 | 0.25 (≈ 0.925 µM) | 0.0313 (≈ 0.116 µM) | – | – | – | –
Cc1cc(C)c2cc(C(=O)NC34CC5CC(CC(C5)C3)C4)oc2c1 | 1 (≈ 3.09 µM) | 1 (≈ 3.09 µM) | – | – | – | –
O=C(NC1CCCCCC1)c1cc2c(F)cc(F)cc2[nH]1 | 0.125 (≈ 0.428 µM) | 0.031 (≈ 0.106 µM) | – | – | – | –
CC(C)=CCC/C(C)=C/CNC(=O)c1cc2c(Cl)cc(Cl)cc2[nH]1 | > 32 | 4 (≈ 10.9 µM) | – | – | – | –
